Experimental findings from ChEMBL document CHEMBL1921735, “Antibacterial optimization of 4-aminothiazolyl analogues of the natural product GE2270 A: identification of the cycloalkylcarboxylic acids” (J Med Chem, 2011) are described below.

One may read the MIC as the smallest concentration in the dilution series that meets the test's criterion for growth inhibition. Higher therefore signals a need for much substance. One may read the ED50 as the dose that gives a 50% effect, or the effect in half of the subjects. The term Cmax denotes the highest concentration seen after dosing. As a reminder, the AUC is concentration integrated over time. Low values mean less exposure, high ones more exposure. A word on the clearance: it is a measure of how efficiently the substance is removed, as volume per time. Low readings indicate a low capacity for elimination, high ones a high capacity for elimination. The bioavailability is the share of a dose that reaches the circulation, judged against a reference dose that is usually intravenous. The low end stands for little systemic uptake, the high end for much systemic uptake.

Data set [1] deals with Enterococcus faecalis. As to the kind of experiment: Antibacterial activity against Enterococcus faecalis ATCC 29212 by CLSI M07-A8 method. Type of data set: functional. In a few lines:
(§1)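 Broth microdilution MIC run per CLSI M07-A8 (2009).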

The next data set has as its system Enterococcus faecium. The data set can be described thus: Antibacterial activity against Enterococcus faecium 7130724 by CLSI M07-A8 method. Type of data set: functional. The method in brief:
as §1

Data set [2] has as its system Staphylococcus aureus. As to the kind of experiment: Antibacterial activity against methicillin-resistant Staphylococcus aureus isolate A4.018 by CLSI M07-A8 method. Type of data set: functional.
The subject of the next data set is Streptococcus pyogenes. The data set can be described thus: Antibacterial activity against Streptococcus pyogenes ATCC BAA-595 by CLSI M07-A8 method. Format: functional. In a few lines:
as §1

The test system of data set [3] is Staphylococcus aureus. The data set can be described thus: Antibacterial activity against Staphylococcus aureus ATCC 49951 infected in CD1 mouse assessed as protection against bacterial infection administered 5 hrs post infection measured on day 5. Format: functional. In a few lines:
(§2)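 Mouse lethal systemic infection: ip injection of 1 × 10^8 cfu/mouse (10−100× minimal lethal dose), E. faecalis in 50% sterile rat fecal extract, S. aureus in 0.9% NaCl. Therapy by tail-vein bolus at several doses, six mice per group. Started immediately for E. faecalis; at 1 and 5 h post-inoculation for S. aureus.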

Data set [4] has as its system Enterococcus faecalis. The data set can be described thus: Antibacterial activity against Enterococcus faecalis isolate NB04025 infected in CD1 mouse assessed as protection against bacterial infection administered immediately after infection measured on day 5. Format: functional. To be noted: isolate NB04025, 120 h. The method in brief: as §2
A short description of data set [5]: Cmax in Sprague-Dawley rat at 1 mg/kg, iv bolus. The arrangement: dose 1 mg/kg, route intravenous. Format: ADME, organism-based. To be noted: in vivo. In a few lines:
(§3)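 Male Sprague−Dawley rats (220−270 g, ~6−10 weeks) with dual jugular vein cannulae, fasted overnight and for 8 h post-dose, given iv bolus (N = 2 or 3). Blood was collected into K2EDTA tubes and plasma was obtained. Plasma was protein-precipitated with acetonitrile containing glyburide internal standard, then analysed by LC−MS/MS (C18, 0.1% formic acid water/acetonitrile gradient).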

The nature of data set [6]: Cmax in Sprague-Dawley rat at 25 mg/kg, iv bolus. Format: ADME, organism-based. The arrangement: dose 25 mg/kg, route intravenous. To be noted: in vivo. In a few lines: as §3
Data set [7] has as its system Rattus norvegicus. As to the kind of experiment: Cmax in Sprague-Dawley rat at 75 mg/kg, iv bolus. Format: ADME, organism-based. The arrangement: dose 75 mg/kg, route intravenous. To be noted: in vivo. In a few lines: as §3
The nature of data set [8]: AUC in Sprague-Dawley rat at 1 mg/kg, iv bolus. Type of data set: ADME, organism-based. The arrangement: dose 1 mg/kg, route intravenous. To be noted: plasma. The method in brief:
as §3

A short description of data set [9]: AUC in Sprague-Dawley rat at 25 mg/kg, iv bolus. To be noted: plasma. Type of data set: ADME, organism-based. The arrangement: dose 25 mg/kg, route intravenous. In a few lines:
as §3

A short description of data set [10]: AUC in Sprague-Dawley rat at 75 mg/kg, iv bolus. Format: ADME, organism-based. The arrangement: dose 75 mg/kg, route intravenous. To be noted: plasma. In a few lines: as §3
Data set [11] in a line: Volume of distribution at steady state in Sprague-Dawley rat at 1 mg/kg, iv bolus. Particulars: in vivo, read-out: Vdss. Type of data set: ADME, organism-based. The arrangement: dose 1 mg/kg, route intravenous. The method in brief:
as §3

A short description of data set [12]: Volume of distribution at steady state in Sprague-Dawley rat at 25 mg/kg, iv bolus. Format: ADME, organism-based. The arrangement: dose 25 mg/kg, route intravenous. Particulars: in vivo, read-out: Vdss. In a few lines:
as §3

Data set [13] can be described thus: Volume of distribution at steady state in Sprague-Dawley rat at 75 mg/kg, iv bolus. The arrangement: dose 75 mg/kg, route intravenous. Particulars: in vivo, read-out: Vdss. Type of data set: ADME, organism-based. The method in brief: as §3
Data set [14] can be described thus: Clearance in Sprague-Dawley rat at 1 mg/kg, iv bolus. The arrangement: dose 1 mg/kg, route intravenous. Particulars: in vivo. Type of data set: ADME, organism-based. In a few lines: as §3
The nature of data set [15]: Clearance in Sprague-Dawley rat at 25 mg/kg, iv bolus. The arrangement: dose 25 mg/kg, route intravenous. Particulars: in vivo. Format: ADME, organism-based. The method in brief:
as §3

Data set [16] can be described thus: Clearance in Sprague-Dawley rat at 75 mg/kg, iv bolus. To be noted: in vivo. The arrangement: dose 75 mg/kg, route intravenous. Type of data set: ADME, organism-based. The method in brief:
as §3

A short description of data set [17]: Plasma protein binding in Sprague-Dawley rat. Format: ADME, cell-free. Particulars: read-out: PPB. The method in brief:
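Rat plasma protein binding was determined in triplicate by rapid equilibrium dialysis. Samples were quantified by LC−MS/MS after acetonitrile precipitation with glyburide internal standard.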

The nature of data set [18]: Oral bioavailability in Sprague-Dawley rat. Type of data set: ADME, organism-based. Particulars: in vivo.
Data set [19] relates to Staphylococcus aureus. As to the kind of experiment: Antibacterial activity against Staphylococcus aureus ATCC 01001 infected in thigh of CD1 mouse assessed as prevention of colony formation at 80 to 320 mg/kg, ip administered 2 hrs post infection measured after 12 hrs. Type of data set: functional, organism-based. In a few lines: (§4)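 Female CD1 mice (21−25 g), made neutropenic with cyclophosphamide ip at 150 mg/kg (day −4) and 100 mg/kg (day −1). Left thigh infected im with 0.05 mL S. aureus ATCC 01001 (7.5 × 10^5 cfu/thigh), grown 16 h at 36 °C in cation-supplemented Mueller Hinton. Treatment given 2 h post-infection, four mice per group. At 12 or 24 h thighs were excised, homogenized in 0.9% NaCl, serially diluted and plated on blood agar for cfu.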

Data set [20] relates to Staphylococcus aureus. As to the kind of experiment: Antibacterial activity against Staphylococcus aureus ATCC 01001 infected in thigh of CD1 mouse assessed as prevention of colony formation at 80 to 320 mg/kg, ip administered 2 hrs post infection measured after 24 hrs. Format: functional, organism-based. In a few lines: as §4
Data set [21] deals with Staphylococcus aureus. As to the kind of experiment: Bacteriostatic activity against Staphylococcus aureus ATCC 01001 infected in thigh of CD1 mouse assessed as prevention of colony formation at 40 mg/kg, ip administered 2 hrs post infection measured after 12 hrs. The arrangement: dose 40 mg/kg. Format: functional, organism-based. In a few lines: as §4
Data set [22] relates to Staphylococcus aureus. As to the kind of experiment: Bacteriostatic activity against Staphylococcus aureus ATCC 01001 infected in thigh of CD1 mouse assessed as prevention of colony formation at 80 mg/kg, ip administered 2 hrs post infection measured after 24 hrs. Format: functional, organism-based. The arrangement: dose 80 mg/kg. In a few lines:
as §4

For data set [23], the system named is Rattus norvegicus. As to the kind of experiment: Dose normalized AUC in Sprague-Dawley rat at 1 mg/kg, iv bolus. The arrangement: dose 1 mg/kg, route intravenous. Format: ADME, organism-based. Particulars: in vivo. The method in brief:
as §3

In data set [24] the test system is Rattus norvegicus. The data set can be described thus: Dose normalized AUC in Sprague-Dawley rat at 25 mg/kg, iv bolus. Format: ADME, organism-based. The arrangement: dose 25 mg/kg, route intravenous. Particulars: in vivo. The method in brief:
as §3

In data set [25] the test system is Rattus norvegicus. As to the kind of experiment: Dose normalized AUC in Sprague-Dawley rat at 75 mg/kg, iv bolus. Type of data set: ADME, organism-based. The arrangement: dose 75 mg/kg, route intravenous. To be noted: in vivo. The method in brief: as §3
Data set [26] can be described thus: Chemical stability of the compound in 15% v/v NaOH, 5% PEG-300, 0.9% saline, 55% v/v water at pH 7.2 to 7.8. Type of data set: physicochemical. To be noted: buffer.
For another data set, the system named is Streptococcus pneumoniae. The data set can be described thus: Antibacterial activity against Streptococcus pneumoniae by CLSI M07-A8 method. Format: functional, organism-based. In a few lines: as §1
Data set [27] deals with Staphylococcus aureus. The data set can be described thus: Antibacterial activity against Staphylococcus aureus ATCC 01001 infected in thigh of CD1 mouse assessed as prevention of colony formation at 32 mg/kg, ip administered 2 hrs post infection measured after 12 hrs. Type of data set: functional, organism-based. The arrangement: dose 32 mg/kg. The method in brief:
as §4

Data set [28] has as its system Staphylococcus aureus. The data set can be described thus: Antibacterial activity against Staphylococcus aureus ATCC 01001 infected in thigh of CD1 mouse assessed as prevention of colony formation at 32 mg/kg, ip administered 2 hrs post infection measured after 24 hrs. Type of data set: functional, organism-based. The arrangement: dose 32 mg/kg. In a few lines:
as §4

Data set [29] relates to Staphylococcus aureus. The data set can be described thus: Bacteriostatic activity against Staphylococcus aureus ATCC 01001 infected in thigh of CD1 mouse assessed as prevention of colony formation at 80 mg/kg, po administered 2 hrs post infection measured after 12 hrs. Format: functional, organism-based. The arrangement: dose 80 mg/kg. The method in brief: as §4
Data set [30] deals with Staphylococcus aureus. The data set can be described thus: Bacteriostatic activity against Staphylococcus aureus ATCC 01001 infected in thigh of CD1 mouse assessed as prevention of colony formation at 80 mg/kg, po administered 2 hrs post infection measured after 24 hrs. Type of data set: functional, organism-based. The arrangement: dose 80 mg/kg. In a few lines: as §4

Values after ≈ are worked out from the molar mass of the structure shown. Active and inactive are the calls of the source. A value given as a limit tells only on which side of the number the result lay.

With `CNC(=O)C[C@@H]1NC(=O)c2csc(n2)-c2ccc(-c3nc(NC(=O)[C@H]4CC[C@H](C(=O)O)CC4)cs3)nc2-c2csc(n2)-c2csc(n2)[C@H]([C@@H](O)c2ccccc2)NC(=O)CNC(=O)c2nc(sc2COC)[C@H](C(C)C)NC(=O)c2nc1sc2C`, the MIC was 0.06 µg/mL (≈ 0.048 µM) in the data set with Enterococcus faecalis [1], 0.06 µg/mL (≈ 0.048 µM) in the data set on Enterococcus faecium, 0.125 µg/mL (≈ 0.1 µM) in the data set on Staphylococcus aureus [2] and 4 µg/mL (≈ 3.2 µM) in the data set with Streptococcus pyogenes. Also, the figures for the ED50 in the data set with Staphylococcus aureus [3] and with Enterococcus faecalis [4] were 5.2 mg/kg and 0.6 mg/kg, respectively. In addition, the figures for the Cmax (in data set [5]; in [6]; with Rattus norvegicus [7]) were 5 µM, 320 µM and > 1000 µM, respectively. The AUC was 3 µM·h in [8], 343 µM·h in data set [9] and 2860 µM·h in data set [10]. The Vd in data set [11], in [12] and in data set [13] was < 0.1 L/kg each time. Also, the clearance in data set [14] amounted to 6.7 mL/min/kg; in data set [15] it was 1 mL/min/kg; in data set [16] it was 0.4 mL/min/kg. Moreover, the fraction unbound in data set [17] was < 0.01. For the same compound, the bioavailability in [18] is < 0.1%. Moreover, the result in the data set on Staphylococcus aureus [19], in the data set on Staphylococcus aureus [20], in the data set on Staphylococcus aureus [21], in the data set with Staphylococcus aureus [22] and in the data set on Streptococcus pneumoniae was Active. Also, the AUC/dose in the data set with Rattus norvegicus [23] is 3 µM·h/mg/kg; in the data set with Rattus norvegicus [24], 13.7 µM·h/mg/kg; in the data set on Rattus norvegicus [25], 38.2 µM·h/mg/kg. In data set [26], the Stability is > 1 weeks.
With `CCCCCCCCCC(=O)N[C@@H](Cc1c[nH]c2ccccc12)C(=O)N[C@H](CC(N)=O)C(=O)N[C@@H](CC(=O)O)C(=O)N[C@@H]1C(=O)NCC(=O)N[C@@H](CCCN)C(=O)N[C@@H](CC(=O)O)C(=O)N[C@H](C)C(=O)N[C@@H](CC(=O)O)C(=O)NCC(=O)N[C@H](CO)C(=O)N[C@@H]([C@H](C)CC(=O)O)C(=O)N[C@@H](CC(=O)c2ccccc2N)C(=O)O[C@@H]1C`, the outcome in the data set on Staphylococcus aureus [27] and in the data set on Staphylococcus aureus [28] was Active.
Consider `CC(=O)NC[C@H]1CN(c2ccc(N3CCOCC3)c(F)c2)C(=O)O1`, for which the result in the data set with Staphylococcus aureus [29] and in the data set on Staphylococcus aureus [30] was Active.
